Reference: ChEMBL document CHEMBL4138242, “Synthesis and antibacterial evaluation of novel cationic chalcone derivatives possessing broad spectrum antibacterial activity” (Eur J Med Chem, 2018)
Activity calls are given as the source filed them. The calls are words filed in the database; no cut-off is given here.

Legend:
[1] = tested on: Staphylococcus aureus; assay: Antibacterial activity against Staphylococcus aureus ATCC 29213 after 16 to 20 hrs by broth microdilution method; format: functional
Method in brief: (§1)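 Broth microdilution per CLSI. Bacteria grown 4-6 h (about 10⁸ CFU/mL), then diluted to about 10⁶ CFU/mL. Medium: Mueller-Hinton broth, except Luria-Bertani broth for E. coli. Compounds in sterile water, twofold series 256-0.5 µg/mL, mixed 1:1 with inoculum, 37 °C for 16-20 h. MIC is the lowest concentration without visible growth. Duplicate wells; experiment repeated at least twice.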

[2] = tested on: Enterococcus faecalis; assay: Antibacterial activity against Enterococcus faecalis ATCC 29212 after 16 to 20 hrs by broth microdilution method; format: functional; method in brief: as §1
[3] = tested on: Escherichia coli; assay: Antibacterial activity against Escherichia coli ATCC 25922 after 16 to 20 hrs by broth microdilution method; format: functional; method in brief: as §1
[4] = tested on: Salmonella enterica; assay: Antibacterial activity against Salmonella enterica ATCC 13076 after 16 to 20 hrs by broth microdilution method; format: functional; method in brief: as §1
[5] = Hemolytic activity in sheep RBC after 1 hr; format: ADME, cell-based, Ovis aries, Erythrocyte; details: sheep red blood cells (erythrocytes)
Method in brief: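 Sheep red blood cells (150 µL suspension) mixed with 50 µL of compound dilutions (5120-10 µg/mL), 1 h at 37 °C, then centrifuged. Supernatant read at 540 nm. Percent hemolysis calculated relative to RBC-only control (0%) and 0.1% Triton X-100 (100%).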

[6] = tested on: Staphylococcus aureus; assay: Antibacterial activity against methicillin-resistant Staphylococcus aureus clinical isolate 1105183 cono7 after 16 to 20 hrs by broth microdilution method; format: functional
Method in brief: (§2)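 CLSI broth microdilution in Mueller-Hinton broth. A 4-6 h culture was diluted to about 10⁶ CFU/mL and mixed 1:1 with compound dilutions prepared at 256 to 0.5 µg/mL from aqueous stocks. Plates were incubated at 37 °C for 16-20 h and read visually for MIC. Each concentration was run in duplicate, and the experiment was repeated at least twice. Vancomycin and meropenem were comparators.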

[7] = tested on: Staphylococcus aureus; assay: Antibacterial activity against methicillin-resistant Staphylococcus aureus clinical isolate 20130911034sau after 16 to 20 hrs by broth microdilution method; format: functional; method in brief: as §2
[8] = tested on: Staphylococcus aureus; assay: Antibacterial activity against methicillin-resistant Staphylococcus aureus clinical isolate 0831010 after 16 to 20 hrs by broth microdilution method; format: functional; method in brief: as §2
[9] = tested on: Staphylococcus aureus; assay: Antibacterial activity against methicillin-resistant Staphylococcus aureus clinical isolate 1104060 after 16 to 20 hrs by broth microdilution method; format: functional; method in brief: as §2
[10] = tested on: Staphylococcus aureus; assay: Antibacterial activity against methicillin-resistant Staphylococcus aureus clinical isolate 20131012632sau after 16 to 20 hrs by broth microdilution method; format: functional; method in brief: as §2
[11] = tested on: Staphylococcus aureus; assay: Antibacterial activity against methicillin-resistant Staphylococcus aureus clinical isolate 1207007 after 16 to 20 hrs by broth microdilution method; format: functional; method in brief: as §2
[12] = tested on: Staphylococcus aureus; assay: Antibacterial activity against methicillin-resistant Staphylococcus aureus clinical isolate 1-may after 16 to 20 hrs by broth microdilution method; format: functional; method in brief: as §2
[13] = tested on: Staphylococcus aureus; assay: Antibacterial activity against methicillin-resistant Staphylococcus aureus clinical isolate 0906202 after 16 to 20 hrs by broth microdilution method; format: functional; method in brief: as §2
[14] = tested on: Staphylococcus aureus; assay: Antibacterial activity against methicillin-resistant Staphylococcus aureus clinical isolate 1208143 after 16 to 20 hrs by broth microdilution method; format: functional; method in brief: as §2
[15] = tested on: Klebsiella pneumoniae; assay: Antibacterial activity against drug-resistant carbapenemase producing Klebsiella pneumoniae clinical isolate KP-14-8 after 16 to 20 hrs by broth microdilution method; format: functional; method in brief: as §2
[16] = tested on: Klebsiella pneumoniae; assay: Antibacterial activity against drug-resistant carbapenemase producing Klebsiella pneumoniae clinical isolate KP-13-45 after 16 to 20 hrs by broth microdilution method; format: functional; method in brief: as §2
[17] = tested on: Klebsiella pneumoniae; assay: Antibacterial activity against drug-resistant carbapenemase producing Klebsiella pneumoniae clinical isolate KP-14-3 after 16 to 20 hrs by broth microdilution method; format: functional; method in brief: as §2
[18] = tested on: Klebsiella pneumoniae; assay: Antibacterial activity against drug-resistant carbapenemase producing Klebsiella pneumoniae clinical isolate KP-14-1 after 16 to 20 hrs by broth microdilution method; format: functional; method in brief: as §2
[19] = tested on: Klebsiella pneumoniae; assay: Antibacterial activity against drug-resistant carbapenemase producing Klebsiella pneumoniae clinical isolate KP-14-4 after 16 to 20 hrs by broth microdilution method; format: functional; method in brief: as §2
[20] = tested on: Klebsiella pneumoniae; assay: Antibacterial activity against drug-resistant carbapenemase producing Klebsiella pneumoniae clinical isolate KP-13-54 after 16 to 20 hrs by broth microdilution method; format: functional; method in brief: as §2
[21] = tested on: Klebsiella pneumoniae; assay: Antibacterial activity against drug-resistant carbapenemase producing Klebsiella pneumoniae clinical isolate KP-14-2 after 16 to 20 hrs by broth microdilution method; format: functional; method in brief: as §2
[22] = tested on: Klebsiella pneumoniae; assay: Antibacterial activity against drug-resistant carbapenemase producing Klebsiella pneumoniae clinical isolate EC-13-23 after 16 to 20 hrs by broth microdilution method; format: functional; method in brief: as §2
[23] = tested on: Klebsiella pneumoniae; assay: Antibacterial activity against drug-resistant carbapenemase producing Klebsiella pneumoniae clinical isolate KP-14-5 after 16 to 20 hrs by broth microdilution method; format: functional; method in brief: as §2
[24] = tested on: Klebsiella pneumoniae; assay: Antibacterial activity against drug-resistant carbapenemase producing Klebsiella pneumoniae clinical isolate KP-13-55 after 16 to 20 hrs by broth microdilution method; format: functional; method in brief: as §2
[25] = tested on: Klebsiella pneumoniae; assay: Antibacterial activity against drug-resistant carbapenemase producing Klebsiella pneumoniae clinical isolate KP-14-45 after 16 to 20 hrs by broth microdilution method; format: functional; method in brief: as §2
[26] = tested on: Klebsiella pneumoniae; assay: Antibacterial activity against drug-resistant carbapenemase producing Klebsiella pneumoniae clinical isolate KP-14-18 after 16 to 20 hrs by broth microdilution method; format: functional; method in brief: as §2
[27] = tested on: Escherichia coli; assay: Antibacterial activity against drug-resistant NDM1 producing Escherichia coli clinical isolate EC-13-49 after 16 to 20 hrs by broth microdilution method; format: functional; method in brief: as §2
[28] = tested on: Escherichia coli; assay: Antibacterial activity against drug-resistant NDM1 producing Escherichia coli clinical isolate Ecl-14-58 after 16 to 20 hrs by broth microdilution method; format: functional; method in brief: as §2
[29] = tested on: Escherichia coli; assay: Antibacterial activity against drug-resistant NDM1 producing Escherichia coli clinical isolate KP-13-58 after 16 to 20 hrs by broth microdilution method; format: functional; method in brief: as §2
[30] = tested on: Escherichia coli; assay: Antibacterial activity against drug-resistant NDM1 producing Escherichia coli clinical isolate Ecl-13-62 after 16 to 20 hrs by broth microdilution method; format: functional; method in brief: as §2
[31] = tested on: Escherichia coli; assay: Antibacterial activity against drug-resistant NDM1 producing Escherichia coli clinical isolate EC-14-54 after 16 to 20 hrs by broth microdilution method; format: functional; method in brief: as §2
[32] = tested on: Escherichia coli; assay: Antibacterial activity against drug-resistant NDM1 producing Escherichia coli clinical isolate Ecl-14-59 after 16 to 20 hrs by broth microdilution method; format: functional; method in brief: as §2
[33] = tested on: Escherichia coli; assay: Antibacterial activity against drug-resistant NDM1 producing Escherichia coli clinical isolate EA-14-61 after 16 to 20 hrs by broth microdilution method; format: functional; method in brief: as §2
[34] = tested on: Escherichia coli; assay: Antibacterial activity against drug-resistant NDM1 producing Escherichia coli clinical isolate Ecl-14-56 after 16 to 20 hrs by broth microdilution method; format: functional; method in brief: as §2
[35] = tested on: Escherichia coli; assay: Antibacterial activity against drug-resistant NDM1 producing Escherichia coli clinical isolate 1460 after 16 to 20 hrs by broth microdilution method; format: functional; method in brief: as §2
[36] = tested on: Escherichia coli; assay: Antibacterial activity against drug-resistant NDM1 producing Escherichia coli clinical isolate SM-15-84 after 16 to 20 hrs by broth microdilution method; format: functional; method in brief: as §2
[37] = tested on: Escherichia coli; assay: Antibacterial activity against drug-resistant NDM1 producing Escherichia coli clinical isolate CF-15-61 after 16 to 20 hrs by broth microdilution method; format: functional; method in brief: as §2
[38] = tested on: Escherichia coli; assay: Antibacterial activity against drug-resistant NDM1 producing Escherichia coli clinical isolate CF-13-61 after 16 to 20 hrs by broth microdilution method; format: functional; method in brief: as §2
[39] = tested on: Staphylococcus aureus; assay: Induction of cytoplasmic membrane depolarization in Staphylococcus aureus ATCC 29213 at 10 to 20 ug/ml measured every 2 mins for 12 mins by DiSC35 dye-based fluorescence assay; format: functional, organism-based
Method in brief: (§3)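 Mid-log cells (~10⁸ CFU/mL) were suspended in PBS (S. aureus) or HEPES/glucose/KCl with EDTA (E. coli). They were preloaded with DiSC3(5) for 30 min (S. aureus) or 40 min (E. coli), and baseline fluorescence was read for 8 min. Compound was added to 20 µg/mL final, and fluorescence (ex 622/em 670 nm) was read every 2 min for 12 min. Water served as control.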

[40] = tested on: Escherichia coli; assay: Induction of cytoplasmic membrane depolarization in Escherichia coli ATCC 25922 at 10 to 20 ug/ml measured every 2 mins for 12 mins by DiSC35 dye-based fluorescence assay; format: functional, organism-based; method in brief: as §3
[41] = tested on: Staphylococcus aureus; assay: Induction of inner membrane permeabilization in Staphylococcus aureus ATCC 29213 at 10 to 20 ug/ml measured every 2 mins for 12 mins by propidium iodide staining-based fluorescence assay; format: functional, organism-based
Method in brief: (§4)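 Mid-log cells (~10⁸ CFU/mL) were suspended in PBS (S. aureus) or HEPES/glucose/KCl (E. coli). They were preincubated with propidium iodide for 30 min (S. aureus) or 40 min (E. coli), and baseline fluorescence was read for 8 min. Compound was added to 20 µg/mL final, and fluorescence (ex 535/em 617 nm) was read every 2 min for 12 min.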

[42] = tested on: Escherichia coli; assay: Induction of inner membrane permeabilization in Escherichia coli ATCC 25922 at 10 to 20 ug/ml measured every 2 mins for 12 mins by propidium iodide staining-based fluorescence assay; format: functional, organism-based; method in brief: as §4

## CCCCCCCC[N+](C)(C)CC(=O)Nc1ccc(C(=O)/C=C/c2ccc(C)cc2)cc1.[Cl-]
[1]
  MIC: 1 µg/mL
[2]
  MIC: 1 µg/mL
[3]
  MIC: 4 µg/mL
[4]
  MIC: 8 µg/mL
[5]
  HC50 at 1 h: 153 µg/mL
[6]
  MIC: 1 µg/mL
[7]
  MIC: 0.5 µg/mL
[8]
  MIC: 0.5 µg/mL
[9]
  MIC: 4 µg/mL
[10]
  MIC: 2 µg/mL
[11]
  MIC: 0.5 µg/mL
[12]
  MIC: 1 µg/mL
[13]
  MIC: 4 µg/mL
[14]
  MIC: 2 µg/mL
[15]
  MIC: 4 µg/mL
[16]
  MIC: 4 µg/mL
[17]
  MIC: 8 µg/mL
[18]
  MIC: 8 µg/mL
[19]
  MIC: 4 µg/mL
[20]
  MIC: 8 µg/mL
[21]
  MIC: 16 µg/mL
[22]
  MIC: 4 µg/mL
[23]
  MIC: 4 µg/mL
[24]
  MIC: 16 µg/mL
[25]
  MIC: 4 µg/mL
[26]
  MIC: 16 µg/mL
[27]
  MIC: 4 µg/mL
[28]
  MIC: 4 µg/mL
[29]
  MIC: 2 µg/mL
[30]
  MIC: 8 µg/mL
[31]
  MIC: 8 µg/mL
[32]
  MIC: 4 µg/mL
[33]
  MIC: 4 µg/mL
[34]
  MIC: 4 µg/mL
[35]
  MIC: 8 µg/mL
[36]
  MIC: 1 µg/mL
[37]
  MIC: 4 µg/mL
[38]
  MIC: 32 µg/mL
[39]
  Activity: Active
[40]
  Activity: Active
[41]
  Activity: Active
[42]
  Activity: Active

## CCCCCCCC[N+](C)(C)CC(=O)Nc1ccc(C(=O)/C=C/c2cccs2)cc1.[Cl-]
[1]
  MIC: 0.5 µg/mL
[2]
  MIC: 1 µg/mL
[3]
  MIC: 4 µg/mL
[4]
  MIC: 8 µg/mL
[5]
  HC50 at 1 h: 133 µg/mL
[6]
  MIC: 1 µg/mL
[7]
  MIC: 1 µg/mL
[8]
  MIC: 0.5 µg/mL
[9]
  MIC: 16 µg/mL
[10]
  MIC: 4 µg/mL
[11]
  MIC: 1 µg/mL
[12]
  MIC: 2 µg/mL
[13]
  MIC: 1 µg/mL
[14]
  MIC: 2 µg/mL
[15]
  MIC: 8 µg/mL
[16]
  MIC: 8 µg/mL
[17]
  MIC: 8 µg/mL
[18]
  MIC: 8 µg/mL
[19]
  MIC: 8 µg/mL
[20]
  MIC: 8 µg/mL
[21]
  MIC: 2 µg/mL
[22]
  MIC: 8 µg/mL
[23]
  MIC: 8 µg/mL
[24]
  MIC: 16 µg/mL
[25]
  MIC: 16 µg/mL
[26]
  MIC: 16 µg/mL
[27]
  MIC: 4 µg/mL
[28]
  MIC: 8 µg/mL
[29]
  MIC: 2 µg/mL
[30]
  MIC: 8 µg/mL
[31]
  MIC: 4 µg/mL
[32]
  MIC: 8 µg/mL
[33]
  MIC: 8 µg/mL
[34]
  MIC: 8 µg/mL
[35]
  MIC: 2 µg/mL
[36]
  MIC: 4 µg/mL
[37]
  MIC: 8 µg/mL
[38]
  MIC: 8 µg/mL
